Data reported in ChEMBL document CHEMBL1154546, “Synthesis of 5- and 6-substituted 2-(4-dimethylaminophenyl)-1,3-benzoxazoles and their in vitro and in vivo evaluation as imaging agents for amyloid plaque” (Bioorg Med Chem Lett, 2009).
Activity calls are given as the source filed them.

What was measured:
[1] = Displacement of [3H]BTA1 from amyloid beta (1 to 40) peptide by […]
Papio anubis = test: In vivo binding affinity to amyloid beta (1 to 40) peptide in ovariectomized baboon by SPECT imaging; assay type: functional, organism-based; conditions: tested as the 123I-labelled form
How it was run: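 Nonhuman primate fasted 18-24 h, immobilized with ketamine (10 mg/kg i.m.) plus glycopyrrolate (10 μg/kg i.m.) 2 h before study, intubated, kept on 2.5% isoflurane, vitals checked every 15 min. 123I tracer (3.2 mCi in 8 mL, ethanol/saline) injected. Continuous brain-dedicated SPECT at 159 keV for 1 h. Reconstruction used ramp plus Butterworth filter (cutoff 0.65 cm-1).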

| Structure (SMILES) | Ki [1] [nM] | Activity (Papio anubis) |
| --- | --- | --- |
| CN(C)c1ccc(-c2nc3ccc(NC(=O)c4ccccc4)cc3o2)cc1 | 26 |  |
| CN(C)c1ccc(-c2nc3cc(NC(=O)c4ccc(I)cc4)ccc3o2)cc1 | 9.3 | inactive |
| CN(C)c1ccc(-c2nc3cc(NC(=O)c4ccc5c(c4)OCO5)ccc3o2)cc1 | 17.2 |  |
| Cc1ccc(C(=O)Nc2ccc3oc(-c4ccc(N(C)C)cc4)nc3c2)cc1 | 13.2 |  |
| CN(C)c1ccc(-c2nc3ccc(NC(=O)c4ccc5c(c4)OCO5)cc3o2)cc1 | 19.7 |  |
| Cc1ccccc1C(=O)Nc1ccc2nc(-c3ccc(N(C)C)cc3)oc2c1 | 112 |  |
| Cc1ccc(C(=O)Nc2ccc3nc(-c4ccc(N(C)C)cc4)oc3c2)cc1 | 86 |  |
| Cc1ccccc1C(=O)Nc1ccc2oc(-c3ccc(N(C)C)cc3)nc2c1 | 18.9 |  |
| Cc1cccc(C(=O)Nc2ccc3nc(-c4ccc(N(C)C)cc4)oc3c2)c1 | 31.5 |  |
| CN(C)c1ccc(-c2nc3cc(NC(=O)c4ccccc4)ccc3o2)cc1 | 12 |  |
| COc1cc(C(=O)Nc2ccc3nc(-c4ccc(N(C)C)cc4)oc3c2)cc(OC)c1OC | 628 |  |
| CN(C)c1ccc(-c2nc3ccc(NC(=O)c4ccc(I)cc4)cc3o2)cc1 | 60.1 |  |
| Cc1cccc(C(=O)Nc2ccc3oc(-c4ccc(N(C)C)cc4)nc3c2)c1 | 13.4 |  |
| COc1cc(C(=O)Nc2ccc3oc(-c4ccc(N(C)C)cc4)nc3c2)cc(OC)c1OC | 109 |  |
